ChEMBL document CHEMBL4811241, “Revisiting Pyrazolo[3,4-d]pyrimidine Nucleosides as Anti-Trypanosoma cruzi and Antileishmanial Agents” (J Med Chem, 2021)

Key:
[1] = Cytotoxicity against human MRC-5 SV2 cells assessed as reduction in cell growth measured after 3 days by resazurin dye based fluorometric analysis; conditions: time 3 day
[2] = Selectivity index, ratio of CC50 for human MRC-5 SV2 cells to IC50 for antitrypanosomal activity against nifurtimox-sensitive Trypanosoma cruzi Tulahuen CL2 infected in human MRC-5 SV2 cells; assay type: toxicity, cell-based; conditions: read-out: Ratio CC50/IC50
In short: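 Ratio of MRC-5SV2 CC50 (3-day resazurin assay) to IC50 against T. cruzi amastigotes in MRC-5SV2 cells (7-day CPRG assay).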

[3] = Cytotoxicity against Swiss mouse peritoneal macrophages assessed as cell detachment, lysis and granulation measured after 5 days by microscopic analysis; assay type: cell-based, Peritoneal macrophage; conditions: time 5 day
In short: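 Scored within the Leishmania macrophage assay over 5 days: detachment, lysis and granulation judged semi-quantitatively by microscopy across at least 500 cells. CC50 derived from % reduction in normal cells versus untreated wells.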

[4] = system: CYP450; test: Metabolic stability of the compound in mouse liver microsomes S9 fraction assessed as CYP450-mediated metabolism by measuring parent compound remaining at 5 uM measured after 30 mins in presence of NADPH by UPLC-MS analysis; assay type: ADME, subcellular; conditions: read-out: Stabilty
In short: (§1)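 Compound at 5 μM with 0.5 mg/mL male mouse or pooled human liver microsomes in potassium phosphate buffer; reaction started with 1 mM NADPH. Samples taken at 0, 15, 30 and 60 min and quenched in cold acetonitrile with internal standard. Parent remaining quantified by UPLC-MS/MS in MRM mode and given as % of the 0 min value.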

[5] = system: CYP450; test: Metabolic stability of the compound in mouse liver microsomes S9 fraction assessed as CYP450-mediated metabolism by measuring parent compound remaining at 5 uM measured after 60 mins in presence of NADPH by UPLC-MS analysis; assay type: ADME, subcellular; conditions: read-out: Stabilty; in short: as §1
[6] = target: CYP450 (Homo sapiens, UniProt P04798+P05177+P05181+P08684+P10632+P10635+P11509+P11712+P13584+P20813+P20815+P20853+P24462+P24903+P33260+P33261+P51589+P78329+P98187+Q02928+Q08477+Q16678+Q16696+Q5TCH4+Q6VVX0+Q7Z449+Q8TAV3+Q96SQ9+Q9HB55); test: Metabolic stability of the compound in human liver microsomes S9 fraction assessed as CYP450-mediated metabolism by measuring parent compound remaining at 5 uM measured after 60 mins in presence of NADPH by UPLC-MS analysis; assay type: ADME, subcellular; conditions: read-out: Stabilty; in short: as §1
[7] = system: UGT; test: Metabolic stability of the compound in mouse liver microsomes S9 fraction assessed as UGT-mediated metabolism by measuring parent compound remaining at 5 uM measured after 30 mins in presence of UDPGA by UPLC-MS analysis; assay type: ADME, subcellular; conditions: read-out: Stabilty
In short: (§2)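 Compound at 5 μM with 0.5 mg/mL male mouse or pooled human liver microsomes; reaction started with 2 mM UDPGA. Sampled at 0, 15, 30 and 60 min and quenched in cold acetonitrile with internal standard. Parent remaining measured by UPLC-MS/MS (MRM) as % of the 0 min value.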

[8] = system: UGT; test: Metabolic stability of the compound in mouse liver microsomes S9 fraction assessed as UGT-mediated metabolism by measuring parent compound remaining at 5 uM measured after 60 mins in presence of UDPGA by UPLC-MS analysis; assay type: ADME, subcellular; conditions: read-out: Stabilty; in short: as §2
[9] = target: UGT (Homo sapiens, UniProt O60656+O75310+O75795+P06133+P0DTE4+P0DTE5+P16662+P19224+P22309+P22310+P35503+P35504+P36537+P54855+Q6UWM9+Q9BY64+Q9HAW7+Q9HAW8+Q9HAW9); test: Metabolic stability of the compound in human liver microsomes S9 fraction assessed as UGT-mediated metabolism by measuring parent compound remaining at 5 uM measured after 30 mins in presence of UDPGA by UPLC-MS analysis; assay type: ADME, subcellular; conditions: read-out: Stabilty; in short: as §2
[10] = system: Trypanosoma cruzi; test: Antitrypanosomal activity against Trypanosoma cruzi strain Y bloodstream trypomastigotes infected in Swiss Webster mouse assessed as reduction in parasitemia at 25 mg/kg, po bid for 5 days treatment started at 6 days post-infection and measured at 8 days post-infection by light microscopic analysis; assay type: functional; conditions: 48 h, time 2 day
In short: (§3)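 Male Swiss Webster mice, 18–20 g, six per group; only mice with detectable parasitemia treated. Oral gavage for 5 consecutive days (6–10 dpi); test compound given b.i.d. in 10% Tween 80, benznidazole once daily, formulations freshly prepared. Parasitemia counted by light microscopy in 5 μL blood; mortality checked daily to 34 dpi.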

[11] = system: Trypanosoma cruzi; test: (§4) Antitrypanosomal activity against Trypanosoma cruzi strain Y bloodstream trypomastigotes infected in Swiss Webster mouse assessed as reduction in parasitemia at 0.25 to 2.5 mg/kg, po bid for 5 days treatment started at 6 days post-infection by light microscopic analysis; assay type: functional; conditions: dose 0.25-2.5 mg/kg, time 5 day; in short: as §3
[12] = system: Trypanosoma cruzi; test: as §4, with “at” for “at 0.25 to”, “post-infection in presence of 10 mg/kg, po Benznidazole” for “post-infection”; assay type: functional; conditions: 120 h, time 5 day; in short: as §3
[13] = system: Trypanosoma cruzi; test: Antitrypanosomal activity against intracellular amastigote form of Trypanosoma cruzi Y infected in Swiss Webster mouse cardiomyocytes assessed as inhibition of parasite growth incubated for 48 hrs by Giemsa staining based microscopic analysis; assay type: functional, organism-based; conditions: Cardiac muscle cell
In short: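 Primary 2D mouse embryo cardiac cell cultures, infected for 24 h, then washed and exposed for 48 h at 37 °C to a serial dilution. Cells fixed and stained with Giemsa; infected cells and parasites per infected cell scored in 200 host cells. Activity expressed from the inhibition index; two independent experiments run in duplicate.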

[14] = Selectivity index, ratio of LC50 for cytotoxicity against Swiss Webster mouse 2D cardiomyocytes to IC50 for antitrypanosomal activity against intracellular amastigote form of Trypanosoma cruzi Y infected in Swiss Webster mouse cardiomyocytes; assay type: toxicity, cell-based; conditions: read-out: Ratio LC50/IC50
In short: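 Ratio of cardiac-cell CC₅₀ to Y-strain amastigote IC₅₀. Cardiac cultures were infected after 24 h plating for 24 h with bloodstream trypomastigotes (10:1 parasite/host). After washing, cells were treated 48 h at 37 °C with a serial dilution. Cells were then Giemsa-stained, with infection and parasites per cell scored in 200 cells. Two independent experiments were run in duplicate.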

[15] = Cytotoxicity against Swiss Webster mouse 3D cardiomyocytes assessed as reduction in cell viability measured after 48 hrs by PrestoBlue assay; assay type: tissue-based, Cardiac Muscle Cell
In short: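 Mouse embryo heart cells as monolayer (2D) or 3D aggregates (25 × 10³ cells/well on 1% agarose). Uninfected cultures exposed 48 h to rising concentrations. Morphology checked by light microscopy; viability read by PrestoBlue; CC₅₀ determined.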

[16] = system: Trypanosoma cruzi; test: Antitrypanosomal activity against nifurtimox-sensitive Trypanosoma cruzi Tulahuen CL2 infected in Swiss mouse peritoneal macrophages assessed as inhibition of parasite growth measured after 7 days by spectrophotometric analysis; assay type: functional, organism-based; conditions: Tulahuen CL2, Peritoneal macrophage, 168 h
[17] = system: Trypanosoma cruzi; test: Antitrypanosomal activity against nifurtimox-sensitive Trypanosoma cruzi Tulahuen CL2 infected in Swiss mouse peritoneal macrophages assessed as inhibition of parasite growth measured after 7 days in presence of ABC transporter inhibitor, cyclosporine A by spectrophotometric analysis; assay type: functional, organism-based; conditions: Tulahuen CL2, Peritoneal macrophage, 168 h
In short: (§5)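 Macrophage-hosted 7-day assay read with CPRG at 540 nm, with compound given together with an ABC transporter inhibitor: cyclosporine A 2 μM, probenecid 700 μM or verapamil 8 μM. IC50 from % reduction versus infected controls.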

[18] = system: Trypanosoma cruzi; test: Antitrypanosomal activity against nifurtimox-sensitive Trypanosoma cruzi Tulahuen CL2 infected in Swiss mouse peritoneal macrophages assessed as inhibition of parasite growth measured after 7 days in presence of ABC transporter inhibitor, probenecid by spectrophotometric analysis; assay type: functional, organism-based; conditions: Tulahuen CL2, Peritoneal macrophage, 168 h; in short: as §5

Compound: Nc1ncnc2c1c(-c1ccc(Cl)cc1)nn2[C@@H]1O[C@H](CO)[C@@H](O)[C@H]1O
- CC50 at 72 h [1]: > 64 µM
- selectivity ratio [2]: > 197
- CC50 at 120 h [3]: > 64 µM
- remaining at 0.5 h, 5 µM [4]: 103%
- remaining at 1 h, 5 µM [5]: 108%
- remaining at 1 h, 5 µM [6]: 101%
- remaining at 0.5 h, 5 µM [7]: 115%
- remaining at 1 h, 5 µM [8]: 115%
- remaining at 0.5 h, 5 µM [9]: 106%
- inhibition in vivo at 25 mg/kg [10]: 99%
- inhibition (INH) [11]: 43%
- inhibition in vivo at 2.5 mg/kg [12]: 71%
- IC50 [13]: 0.26 µM
- selectivity ratio [14]: > 1900
- CC50 at 48 h [15]: 200 µM
- IC50 [16]: > 64 µM
- IC50 [17]: > 64 µM
- IC50 [18]: > 64 µM
